Measured values from ChEMBL document CHEMBL4270536, “Preparation, characterisation and biological evaluation of new N-phenyl amidobenzenesulfonates and N-phenyl ureidobenzenesulfonates inducing DNA double-strand breaks. Part 3. Modulation of ring A” (Eur J Med Chem, 2018).
Calls of active or inactive are those of the source. The calls are words filed in the database; no cut-off is given here.

Legend:
M21 [1] = assay: Antiproliferative activity against human M21 cells after 48 hrs by SRB assay; type: functional, cell-based; conditions: M21, 48 h
Summary of the method: (§1)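 Cells grown in DMEM with 5% FBS at 37 C; seeded per well at 2.5 x 10^3 (HT-1080), 4.0 x 10^3 (HT-29), 3.0 x 10^3 (M21) or 2.5 x 10^3 (MCF7). Drugs from 40 mM DMSO stock, serial dilutions, final 100 µM to 78 nM, DMSO <0.5%.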

M21 [2] = assay: Cell cycle arrest in human M21 cells assessed as accumulation at G2/M phase at 2 times IC50 after 24 hrs by DAPI staining based flow cytometry relative to control; type: functional
Summary of the method: (§2)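 Flow cytometry in M21 cells seeded in six-well plates, allowed 24 h, then exposed 24 h to drug (2- or 5-fold IC50); DMSO 0.5% control. Trypsinized, PBS-washed, fixed in ice-cold EtOH, stained with 2 mg/mL DAPI in PBS; sub-G1, G0/G1, S and G2/M fractions measured on LSR II cytometer.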

HT-29 = assay: Antiproliferative activity against human HT-29 cells after 48 hrs by SRB assay; type: functional, cell-based; conditions: HT-29, 48 h; summary of the method: as §1
M21 [3] = assay: Cell cycle arrest in human M21 cells assessed as accumulation at S phase at 2 times IC50 after 24 hrs by DAPI staining based flow cytometry relative to control; type: functional; summary of the method: as §2
M21 [4] = assay: Cell cycle arrest in human M21 cells assessed as accumulation at sub-G1 phase at 2 times IC50 after 24 hrs by DAPI staining based flow cytometry relative to control; type: functional; summary of the method: as §2
MCF7 = assay: Antiproliferative activity against human MCF7 cells after 48 hrs by SRB assay; type: functional, cell-based; conditions: MCF7, 48 h; summary of the method: as §1
HT-1080 = assay: Antiproliferative activity against human HT1080 cells after 48 hrs by SRB assay; type: functional, cell-based; conditions: HT-1080, 48 h; summary of the method: as §1
M21 [5] = assay: Cell cycle arrest in human M21 cells assessed as accumulation at G0/G1 phase at 2 times IC50 after 24 hrs by DAPI staining based flow cytometry relative to control; type: functional; summary of the method: as §2
M21 [6] = assay: Induction of DNA damage in human M21 cells assessed as increase in gammaH2Ax level at 5 times IC50 after 24 hrs by immunofluorescence based epifluorescence microscopy
[7] = Alkylating activity at DNA (unknown origin) after 90 mins by colorimetric NBP assay; type: functional
Summary of the method: (§3)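 NBP alkylation kinetics (Bardos colorimetric method): 400 nmol drug in 1 mL ethanol mixed with 1 mL NBP (10% v/v in 95% ethanol), 1 mL 50 mM acetate buffer pH 4.3 and 1 mL ethanol, kept on ice, then heated at 80 C in shaking water bath; stopped on ice 5 min after 0, 30, 60, 90 min. Rate constant from linear regression of absorbance curve; chlorambucil as positive control.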

[8] = Alkylating activity at DNA (unknown origin) after 90 mins by colorimetric NBP assay relative to chlorambucil; type: functional; summary of the method: as §3
M21 [9] = assay: Cell cycle arrest in human M21 cells assessed as accumulation at G2/M phase at 2 times IC50 after 24 hrs by DAPI staining based flow cytometry relative to control
M21 [10] = assay: Cell cycle arrest in human M21 cells assessed as accumulation at G0/G1 phase at 2 times IC50 after 24 hrs by DAPI staining based flow cytometry relative to control
M21 [11] = assay: Cell cycle arrest in human M21 cells assessed as accumulation at sub-G1 phase at 2 times IC50 after 24 hrs by DAPI staining based flow cytometry relative to control
M21 [12] = assay: Cell cycle arrest in human M21 cells assessed as accumulation at S phase at 2 times IC50 after 24 hrs by DAPI staining based flow cytometry relative to control

| Compound | IC50 (M21 [1]) [µM] | Activity (M21 [2]) [%] | IC50 (HT-29) [µM] | Activity (M21 [3]) [%] | Activity (M21 [4]) [%] | IC50 (MCF7) [µM] | IC50 (HT-1080) [µM] | Activity (M21 [5]) [%] | Activity (M21 [6]) | K [7] [×10⁻³ /s] | fold change (FC) [8] | Activity (M21 [9]) [%] | Activity (M21 [10]) [%] | Activity (M21 [11]) [%] | Activity (M21 [12]) [%] |
| --- | --- | --- | --- | --- | --- | --- | --- | --- | --- | --- | --- | --- | --- | --- | --- |
| CC(C)(C)C(=O)Nc1ccc(S(=O)(=O)Oc2ccccc2I)cc1 | 8.3 | 15.9 | 9.5 | 29.1 | 0 | 6.6 | 2.6 | 55 |  |  |  |  |  |  |  |
| CCCCCC(=O)Nc1ccc(S(=O)(=O)Oc2ccccc2I)cc1 | 11 | 44.3 | 13 | 12.9 | 0.2 | 10 | 9.6 | 42.6 |  |  |  |  |  |  |  |
| CCCC(=O)Nc1ccc(S(=O)(=O)Oc2ccccc2C(C)C)cc1 | 6.1 | 15.5 | 4.9 | 43.8 | 0.7 | 6.6 | 0.95 | 40 | Active | 0.37 | 14 |  |  |  |  |
| O=C(CCl)Nc1ccc(S(=O)(=O)Oc2ccccc2I)cc1 | 3.9 | 12.1 | 4.1 | 16.5 | 0.3 | 2.5 | 0.6 | 71.1 |  |  |  |  |  |  |  |
| CC(C)c1ccccc1OS(=O)(=O)c1ccc(NC(=O)NCCCl)cc1 |  |  |  |  |  |  |  |  |  | 0.0034 | 1600 |  |  |  |  |
| O=C(Nc1ccc(S(=O)(=O)Oc2ccccc2I)cc1)NC1CC1 | 11 |  | 14 |  |  | 7.4 | 1.3 |  |  |  |  | 11.5 | 61.5 | 0.1 | 26.9 |
| CC(C)C(=O)Nc1ccc(S(=O)(=O)Oc2ccccc2I)cc1 | 13 | 14.2 | 13 | 23.6 | 0.2 | 8.1 | 3.3 | 62 |  |  |  |  |  |  |  |
| CC(C)c1ccccc1OS(=O)(=O)c1ccc(NC(=O)NCC2CCCC2)cc1 | 6.6 |  | 6.8 |  |  | 7.1 | 6 |  |  |  |  | 21.7 | 63.9 | 0.1 | 14.3 |
| O=C(NCC1CCCC1)Nc1ccc(S(=O)(=O)Oc2ccccc2I)cc1 | 7.6 |  | 7.6 |  |  | 6.6 | 6.1 |  |  |  |  | 24.8 | 56.2 | 0.1 | 18.9 |
| CCC(=O)Nc1cccc(S(=O)(=O)Oc2ccccc2C(C)C)c1 | 25 |  | 22 |  |  | 14 | 12 |  |  |  |  |  |  |  |  |
| CC(C)c1ccccc1OS(=O)(=O)c1ccc(NC(=O)CCl)cc1 | 3.9 | 21 | 5.6 | 18 | 0.1 | 2.9 | 1 | 60.9 |  |  |  |  |  |  |  |
| CC(C)c1ccccc1OS(=O)(=O)c1cccc(NC(=O)CCl)c1 | 3.9 | 18.8 | 4.5 | 17.1 | 0 | 2.2 | 0.78 | 64.1 |  |  |  |  |  |  |  |
| CCCNC(=O)Nc1ccc(S(=O)(=O)Oc2ccccc2C(C)C)cc1 | 5.1 |  | 6.3 |  |  | 2.7 | 0.68 |  |  | 0.027 | 200 | 10 | 64.6 | 0.3 | 25.1 |
| CCCCCC(=O)Nc1cccc(S(=O)(=O)Oc2ccccc2C(C)C)c1 | 11 | 13.5 | 19 | 16 | 1.5 | 12 | 11 | 69 |  |  |  |  |  |  |  |
| CC(=O)Nc1ccc(S(=O)(=O)Oc2ccccc2I)cc1 | 27 |  | 23 |  |  | 27 | 17 |  |  |  |  |  |  |  |  |
| CCCCCC(=O)Nc1ccc(S(=O)(=O)Oc2ccccc2C(C)C)cc1 | 6.7 | 26.6 | 6.4 | 28.3 | 3.7 | 5.3 | 6.3 | 41.4 |  |  |  |  |  |  |  |

| Compound | IC50 (M21 [1]) [µM] | Activity (M21 [2]) [%] | IC50 (HT-29) [µM] | Activity (M21 [3]) [%] | Activity (M21 [4]) [%] | IC50 (MCF7) [µM] | IC50 (HT-1080) [µM] | Activity (M21 [5]) [%] | Activity (M21 [6]) | K [7] [×10⁻³ /s] | fold change (FC) [8] | Activity (M21 [9]) [%] | Activity (M21 [10]) [%] | Activity (M21 [11]) [%] | Activity (M21 [12]) [%] |
| --- | --- | --- | --- | --- | --- | --- | --- | --- | --- | --- | --- | --- | --- | --- | --- |
| CC(=O)Nc1ccc(S(=O)(=O)Oc2ccccc2C(C)C)cc1 | 21 |  | 23 |  |  | 16 | 12 |  |  | 0.36 | 14 |  |  |  |  |
| CC(C)c1ccccc1OS(=O)(=O)c1ccc(NC(=O)CCCCl)cc1 | 5.1 | 25.2 | 6.2 | 19.3 | 0.2 | 5.2 | 3.8 | 55.3 |  |  |  |  |  |  |  |
| CC(C)c1ccccc1OS(=O)(=O)c1ccc(NC(=O)NC2CCCC2)cc1 | 6.1 |  | 7.4 |  |  | 6.2 | 3.9 |  |  |  |  | 27.2 | 60.2 | 0.1 | 12.5 |
| CC(C)C(=O)Nc1ccc(S(=O)(=O)Oc2ccccc2C(C)C)cc1 | 11 | 10.5 | 14 | 27.3 | 0.2 | 8.6 | 4.9 | 62 |  |  |  |  |  |  |  |
| CC(=O)Nc1cccc(S(=O)(=O)Oc2ccccc2C(C)C)c1 | 31 |  | 27 |  |  | 21 | 21 |  |  |  |  |  |  |  |  |
| O=C(NCCCl)Nc1ccc(S(=O)(=O)Oc2ccccc2I)cc1 |  |  |  |  |  |  |  |  |  | 0.071 | 75 | 12.2 | 56.8 | 0.1 | 30.9 |
| CC(C)C(=O)Nc1cccc(S(=O)(=O)Oc2ccccc2C(C)C)c1 | 17 | 32.5 | 16 | 12.9 | 0.1 | 13 | 16 | 54.5 |  |  |  |  |  |  |  |
| O=C(O)CCCc1ccc(N(CCCl)CCCl)cc1 |  |  |  |  |  |  |  |  |  | 5.3 |  |  |  |  |  |
| CCCC(=O)Nc1cccc(S(=O)(=O)Oc2ccccc2C(C)C)c1 | 20 | 18.4 | 13 | 14.4 | 3 | 9.4 | 15 | 64.2 |  |  |  |  |  |  |  |
| CCNC(=O)Nc1ccc(S(=O)(=O)Oc2ccccc2CC)cc1 |  |  |  |  |  |  |  |  |  | 0.032 | 170 |  |  |  |  |
| CCCCCNC(=O)Nc1ccc(S(=O)(=O)Oc2ccccc2I)cc1 | 5.9 |  | 6.6 |  |  | 5.4 | 6.9 |  |  |  |  | 23 | 62.2 | 0.1 | 14.7 |
| CCCCCNC(=O)Nc1ccc(S(=O)(=O)Oc2ccccc2C(C)C)cc1 | 4.6 |  | 4.9 |  |  | 4 | 4.7 |  |  |  |  | 26.9 | 60.6 | 0.3 | 12.2 |
| CC(C)c1ccccc1OS(=O)(=O)c1cccc(NC(=O)CCCl)c1 | > 40 |  | 11 |  |  | 12 | 8.2 |  |  |  |  |  |  |  |  |
| CC(C)c1ccccc1OS(=O)(=O)c1cccc(NC(=O)C(C)(C)C)c1 | 13 | 18.2 | 19 | 20 | 0.7 | 14 | 11 | 61.1 |  |  |  |  |  |  |  |
| O=C(CCCCl)Nc1ccc(S(=O)(=O)Oc2ccccc2I)cc1 | 7.2 | 40.7 | 9.1 | 17.1 | 0.2 | 6.3 | 12 | 42 |  |  |  |  |  |  |  |
